Screens as filed in PubChem BioAssay.
A selection: hits, their analogues and other compounds. The true share with any hit is near 2.7%.
FGF22 binding – binders of recombinant human FGF22 by thermal shift | Q9HCT0 | SYPRO orange fluorescence; percent of sucrose octasulfate shift, DMSO zero | activity (Tm shift, normalised), % at 9.99 µM | 1.5% of 340,000 active;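 active = mean Tm shift, scaled 0 neutral to 100 positive control, at about 1.3% or above, every replicate too, limit read from the data; inconclusive = no clear call, values can overlap the other calls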
HIV Env fusion – inhibitors of HIV Env-mediated cell fusion | HeLa-JRFL Env/CEM21 cell fusion, luciferase | inhibition, % at 12.3 µM | 1.1% of 360,000 active | AID 651610;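 active = mean replicate inhibition score of at least 50 and every replicate individually at or above 50; inconclusive = only one of the two criteria met; inactive = mean below 50 and not all replicates reaching 50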
S100A4 MyoIIA – blocks human S100A4 binding to myosin IIA peptide; 0.14% of 360,000 active; inhibition, % at 10.7 µM; S100A4/TAMRA-MyoIIA peptide fluorescence polarization; P26447;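 active = mean inhibition of at least 70% across replicates, with every replicate also reaching that level; inconclusive = mean inhibition reaches 70% but some replicates fall short; inactive = mean inhibition below 70%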
Target sequence (P26447 whole entry, looked up): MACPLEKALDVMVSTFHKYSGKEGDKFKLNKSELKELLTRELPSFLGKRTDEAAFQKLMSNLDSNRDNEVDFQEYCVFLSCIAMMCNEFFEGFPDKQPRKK
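incubation = readout 5 min after mixing, signal stable up to 60 min | system = S100A4 monomer protein | buffer or medium = HEPES pH 7.2 with CaCl2, KCl, NaCl, DTT, Triton | benchmarks = neutral control DMSO, positive control TFP | also added = fluorescent myosin IIA peptide, 5 nM | compound dosing = one concentration per compound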
E-selectin induc – induces E-selectin expression in human endothelial cells; P16581; HUVEC E-selectin immunofluorescence imaging; normalized: neutral wells 0, TNF-alpha wells 100; activation, % at 7.58 µM; 0.37% of 260,000 active; AID 686992;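 active = mean E-selectin-positive cell signal at least 10% of the positive control, reached in at least 60% of replicates, without over 20% cell loss; inconclusive = no rule given, readout overlaps actives, possibly toxicity-flagged; inactive = the rest, including those meeting only one limit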
Target sequence (P16581 whole entry, looked up): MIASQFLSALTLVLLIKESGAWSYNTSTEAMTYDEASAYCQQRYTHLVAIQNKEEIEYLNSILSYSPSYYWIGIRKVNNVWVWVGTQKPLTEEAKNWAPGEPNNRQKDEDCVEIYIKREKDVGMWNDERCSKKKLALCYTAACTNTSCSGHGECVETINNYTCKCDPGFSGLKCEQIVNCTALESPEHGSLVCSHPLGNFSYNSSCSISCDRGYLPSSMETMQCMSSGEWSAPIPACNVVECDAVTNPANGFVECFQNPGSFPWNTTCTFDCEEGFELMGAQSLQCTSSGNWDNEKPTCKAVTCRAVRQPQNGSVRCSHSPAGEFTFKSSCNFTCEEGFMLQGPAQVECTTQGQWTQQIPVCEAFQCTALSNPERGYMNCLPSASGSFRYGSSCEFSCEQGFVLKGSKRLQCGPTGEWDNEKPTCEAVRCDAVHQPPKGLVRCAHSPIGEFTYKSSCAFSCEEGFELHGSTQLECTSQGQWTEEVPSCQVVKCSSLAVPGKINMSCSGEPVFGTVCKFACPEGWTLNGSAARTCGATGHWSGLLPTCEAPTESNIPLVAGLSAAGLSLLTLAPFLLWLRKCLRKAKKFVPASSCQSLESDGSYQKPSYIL
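System: HUVEC, human umbilical vein endothelial cells; quantity: 3,000 cells/well; buffer or medium: EGM-2 medium, gelatin-coated wells; dosing: single-point compound dose; detection: immunofluorescence imaging; evaluation: % PE-positive cells; benchmarks: TNF-alpha, DMSO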
CFTR F508del cor – correctors of CFTR F508del function in bronchial epithelial cells | CFBE cells, YFP halide quenching; stimulated with forskolin plus potentiator P3; % fluorescence drop versus neutral controls | activity (quench increase), % at 7.58 µM | 0.36% of 350,000 active;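 active = mean added fluorescence quench of at least 8% versus neutral control, with both replicates also reaching 8%; inconclusive = only one of the mean or replicate conditions met; inactive = mean below 8% and not both replicates reaching 8%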;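 also: cells transiently co-express mutant CFTR-F508del with the halide-sensitive YFP; corrector assay measuring rescue of mutant channel to the surface after 24 h compound exposure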
Large screens that a line does not name were inactive; [ ] = dose if it differs, or a comment.

COc1ccc(NC(=O)N(C)C[C@@H]2OCCCC[C@@H](C)Oc3ccc(NC(=O)Nc4ccc(F)cc4)cc3C(=O)N([C@@H](C)CO)C[C@@H]2C)cc1	none
Cc1nn(Cc2ccc(Cl)cc2)c(C)c1NC(=O)c1cc(-c2ccc3c(c2)OCO3)on1	none (no result: FGF22 binding, S100A4 MyoIIA, E-selectin induc, CFTR F508del cor)
COc1ccc(S(=O)(=O)Nc2cccc3c2O[C@H](CN(C)C(=O)Nc2ccc(F)cc2)[C@H](C)CN([C@@H](C)CO)C3=O)cc1	none (no result: HIV Env fusion)
O=C(O)c1ccc(N2C(=O)c3cccc(Oc4ccc(Cl)cc4)c3C2=O)cc1	FGF22 binding 44.5 (no result: E-selectin induc)
CO[C@@H]1CN(C)C(=O)c2ccc(NC(=O)Nc3cccc(F)c3)cc2OC[C@@H](C)N(C(=O)Nc2cccc(F)c2)C[C@H]1C	HIV Env fusion 74[16.7 µM]
CCCNC(=O)C[C@@H]1C[C@@H]2c3cc(NC(=O)CN(C)C)ccc3O[C@@H]2[C@H](CO)O1	HIV Env fusion 91[16.7 µM] (no result: S100A4 MyoIIA)
CN1C(=O)c2ccccc2Cc2c(NCc3ccccc3)ncnc21	FGF22 binding 43
Fc1ccc(COc2ccc3ccccc3c2CNc2nn[nH]n2)cc1	none (no result: E-selectin induc)
CCN(CC(=O)Nc1cc(Cl)ccc1-n1cncn1)Cc1nc2ccccc2c(=O)[nH]1	CFTR F508del cor 14
CN(C)C(=O)C[C@H]1C[C@@H]2c3cc(NS(=O)(=O)c4ccc(F)cc4)ccc3O[C@@H]2[C@H](CO)O1	none (no result: S100A4 MyoIIA)
O=S(=O)(NCC[C@@H]1CC[C@@H](NS(=O)(=O)c2ccccc2Cl)[C@H](CO)O1)c1ccc(Cl)cc1	HIV Env fusion 57.5[16.7 µM]
CC1CN(CCOCCSc2ccc(Cl)cc2)CC(C)O1 (configuration not stated)	none
NC(Cc1ccc(F)cc1)c1csc(Nc2ccc(C(F)(F)F)cn2)n1 (configuration not stated)	HIV Env fusion 71.0
CCN(CC)c1ccc(N=C2C=CC(=O)C=C2NC(C)=O)cc1	S100A4 MyoIIA 127
CCCCCCn1c2c(c(=N)c3c1CCC3)CCC2	HIV Env fusion 81 (no result: FGF22 binding, S100A4 MyoIIA, E-selectin induc, CFTR F508del cor)
O=C(O)C[C@H]1C[C@@H]2c3cc(NC(=O)C4CCOCC4)ccc3O[C@@H]2[C@H](CO)O1	none (no result: FGF22 binding, HIV Env fusion)
Cc1ccc(/C=N/NC(=O)C2COc3ccccc3O2)s1 (configuration not stated)	CFTR F508del cor 11
C[C@@H]1CN([C@@H](C)CO)C(=O)c2cccc(NC(=O)Nc3ccccc3)c2O[C@@H]1CN(C)S(=O)(=O)c1ccc(Cl)cc1	none (no result: HIV Env fusion)
CCCC(=O)N1CCC2(CC1)CN(C(=O)Nc1c(C)noc1C)[C@H](CO)c1c2c2ccc(OC)cc2n1C	none (no result: HIV Env fusion)
O=C(O)Cn1c2ccccc2c2ccccc21	none
CCn1c(Oc2ccccc2F)nc2c1c(=O)n(C)c(=O)n2C	HIV Env fusion 58.2 (no result: E-selectin induc)
COCC(=O)N1CCCCN2[C@H](CO)[C@H](c3ccc(C#Cc4cccnc4)cc3)[C@@H]2C1	none (no result: HIV Env fusion)
Cn1nc(C2CC2)cc1NC(=O)C1(C)CCN1C(=O)c1ccccc1CCc1ccccc1 (configuration not stated)	HIV Env fusion 64.1
COC(=O)c1ccc2nc(Nc3nc4ccc(F)cc4s3)sc2c1	HIV Env fusion 57 (no result: E-selectin induc, CFTR F508del cor)
COc1cccc(-c2cnc3c(c2)C(=O)N([C@H](C)CO)C[C@@H](C)[C@@H](CN(C)CC2CC2)O3)c1	none (no result: FGF22 binding, S100A4 MyoIIA)
O=C(O)CSc1nnc(-c2ccc3c(c2)OCO3)o1	none (no result: FGF22 binding, S100A4 MyoIIA, E-selectin induc, CFTR F508del cor)
COc1ccc(/C=C2\CCc3ccccc3C2=O)cc1Cn1cccn1	HIV Env fusion 65.3 (no result: FGF22 binding, S100A4 MyoIIA, E-selectin induc, CFTR F508del cor)
COc1ccc(NC(=O)N(C)C[C@@H]2OCCCC[C@@H](C)Oc3ccc(NC(=O)CCC(F)(F)F)cc3C(=O)N([C@@H](C)CO)C[C@H]2C)cc1	none
C[C@H]1CN([C@@H](C)CO)C(=O)c2c(c3ccccc3n2C)-c2ccccc2CO[C@H]1CN(C)S(=O)(=O)c1ccccc1	none (no result: HIV Env fusion)
COCC#Cc1ccc2c(c1)O[C@@H](CN(C)C(=O)CN(C)C)[C@H](C)CN([C@H](C)CO)S2(=O)=O	none
C[C@@H]1CN([C@H](C)CO)C(=O)c2cccc(NC(=O)CCCCCC(=O)Nc3ccccc3N)c2O[C@@H]1CN(C)S(=O)(=O)c1cccs1	none (no result: HIV Env fusion)
C[C@@H]1CCCCO[C@@H](CN(C)Cc2ccccc2)[C@H](C)CN([C@@H](C)CO)C(=O)c2cc(NC(=O)Nc3ccc(C(F)(F)F)cc3)ccc2O1	HIV Env fusion inconclusive
COc1ccc(S(=O)(=O)N2CCCCC2)cc1NC(=O)c1cccc(S(=O)(=O)N2CCOCC2)c1	none
COc1ccc(OC)c(NC(=O)c2cc(-c3cc(Cl)ccc3O)n[nH]2)c1	HIV Env fusion 55.2 (no result: FGF22 binding, S100A4 MyoIIA, E-selectin induc, CFTR F508del cor)
CC(C)CN(C(=O)c1ccc(S(=O)(=O)N2CCCCC2)cc1)C1CCS(=O)(=O)C1 (configuration not stated)	HIV Env fusion 69.7 (no result: E-selectin induc)
COc1ccc2c3c(n(C)c2c1)[C@H](CO)N(C(C)=O)CC31CCN(C(=O)c2cnccn2)CC1	none (no result: HIV Env fusion)
COC(=O)Cn1c(=NC(=O)c2cc(-c3cccs3)nc3ccccc23)sc2cc(S(N)(=O)=O)ccc21	CFTR F508del cor 9.5
N#C[C@H]1[C@@H](c2ccc(C3=CCCCC3)cc2)[C@H](CO)N1C(=O)NC1CCCC1	none (no result: FGF22 binding, S100A4 MyoIIA)
C(=Cc1cnc2ccccc2n1)c1ccc2c(c1)OCO2	HIV Env fusion 68.4
C[C@@H]1CN([C@H](C)CO)C(=O)Cc2cc(NS(=O)(=O)c3cn(C)cn3)ccc2O[C@@H]1CN(C)Cc1ccncc1	none (no result: HIV Env fusion, E-selectin induc)
Cc1ccc2c(c1)c1nnc(SCC(=O)Nc3cccc(Cl)c3C)nc1n2CC(=O)O	FGF22 binding 1.7 (no result: E-selectin induc, CFTR F508del cor)
CC(C)C[C@@H](COCc1cccc(C(F)(F)F)c1)N1CCN(C(=O)c2ccc(C(F)(F)F)cc2)CCC1=O	HIV Env fusion 62
COc1ccc(S(=O)(=O)Nc2ccc3c(c2)C(=O)N([C@@H](C)CO)C[C@H](C)[C@H](CN(C)S(=O)(=O)c2ccc(OC)cc2)OCCCC[C@H](C)O3)cc1	FGF22 binding 15 (no result: S100A4 MyoIIA)
COC(=O)C[C@H]1C[C@H]2c3cc(NC(=O)CC4CC4)ccc3O[C@H]2[C@@H](CO)O1	none
CCCCCCC1CCC(C(=O)NC(CCSC)C(=O)NC(C(=O)OC)C(C)C)CC1 (configuration not stated)	HIV Env fusion 57 (no result: FGF22 binding, S100A4 MyoIIA, E-selectin induc, CFTR F508del cor)
C[C@H]1CN([C@@H](C)CO)S(=O)(=O)c2ccc(-c3cccc(F)c3)cc2O[C@H]1CN(C)S(=O)(=O)c1ccccc1	HIV Env fusion 90[16.7 µM]
CCCCCn1c(C(C)NC(=O)CCC)nc2ccccc21 (configuration not stated)	HIV Env fusion 74
CCOC(=O)N1CCN(C(=O)C2CCN(S(=O)(=O)c3ccc(F)cc3)CC2)CC1	FGF22 binding 43.2
O=C(Cc1ccccn1)NCC[C@H]1CC[C@H](NC(=O)Nc2ccc(C(F)(F)F)cc2)[C@@H](CO)O1	none
COc1ccc(NC(=O)N(C)C[C@@H]2Oc3ccc(NS(=O)(=O)c4ccc(C)cc4)cc3CC(=O)N([C@H](C)CO)C[C@@H]2C)cc1	none (no result: FGF22 binding, S100A4 MyoIIA)
C[C@H](CO)N1C[C@H](C)[C@H](CN(C)S(C)(=O)=O)Oc2cc(C#CCN(C)C)ccc2S1(=O)=O	none
COc1ccc(NC(=O)N(C)C[C@H]2Oc3ccc(NC(=O)Nc4ccc5c(c4)OCO5)cc3CC(=O)N([C@@H](C)CO)C[C@@H]2C)cc1	none (no result: S100A4 MyoIIA)
COc1ccc(C(=O)NN(C)c2nc(C(F)(F)F)nc3ccccc23)cc1	none (no result: E-selectin induc)
C[C@H](CO)N1C[C@H](C)[C@H](CN(C)C(=O)CN(C)C)Oc2ncc(C#Cc3ccncc3)cc2C1=O	none
O=C(c1ccco1)N1CCCC(c2nc(-c3ccc(S(=O)(=O)NCc4ccccc4)cc3)no2)C1 (configuration not stated)	HIV Env fusion 65 (no result: FGF22 binding, S100A4 MyoIIA, E-selectin induc, CFTR F508del cor)
